Blank lines part the entries; values can stand above or below the molecule they belong to.
Experiments:
[1] = Apparent permeability across apical to basal side in MDCK-MDR1 cells; assay type: ADME, cell-based, Canis lupus familiaris; settings: dog
[2] = biological target: T1, G protein-coupled receptor kinase 5 (Homo sapiens, UniProt P34947); test: Binding affinity to GRK5 (unknown origin) by Thermofluor thermal shift assay
Rhodopsin kinase GRK1 [3] = biological target: T2, Rhodopsin kinase GRK1 (Homo sapiens, UniProt Q15835); test: Binding affinity to GRK1 (unknown origin) by Thermofluor thermal shift assay
T2 sequence (Q15835 whole entry): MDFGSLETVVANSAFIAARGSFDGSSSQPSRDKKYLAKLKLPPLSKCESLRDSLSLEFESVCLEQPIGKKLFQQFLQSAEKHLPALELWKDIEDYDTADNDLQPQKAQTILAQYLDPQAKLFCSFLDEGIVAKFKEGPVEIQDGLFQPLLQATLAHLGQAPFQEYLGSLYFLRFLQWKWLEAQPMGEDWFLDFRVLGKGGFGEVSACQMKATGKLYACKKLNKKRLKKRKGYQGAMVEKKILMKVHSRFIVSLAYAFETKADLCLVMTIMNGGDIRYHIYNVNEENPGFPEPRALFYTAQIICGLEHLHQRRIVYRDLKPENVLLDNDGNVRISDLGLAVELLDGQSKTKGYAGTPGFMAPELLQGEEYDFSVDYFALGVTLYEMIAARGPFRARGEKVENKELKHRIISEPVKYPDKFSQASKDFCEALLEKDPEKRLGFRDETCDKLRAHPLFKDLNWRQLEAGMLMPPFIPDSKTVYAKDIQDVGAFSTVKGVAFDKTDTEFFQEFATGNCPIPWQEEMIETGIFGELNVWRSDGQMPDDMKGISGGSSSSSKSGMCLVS

[4] = biological target: G protein-coupled receptor kinase 6 (Homo sapiens, UniProt P43250); test: Inhibition of human GRK6
Aurora kinase A = biological target: T3, Aurora kinase A (Homo sapiens, UniProt O14965); test: Inhibition of human Aurora A
T3 sequence (O14965 whole entry): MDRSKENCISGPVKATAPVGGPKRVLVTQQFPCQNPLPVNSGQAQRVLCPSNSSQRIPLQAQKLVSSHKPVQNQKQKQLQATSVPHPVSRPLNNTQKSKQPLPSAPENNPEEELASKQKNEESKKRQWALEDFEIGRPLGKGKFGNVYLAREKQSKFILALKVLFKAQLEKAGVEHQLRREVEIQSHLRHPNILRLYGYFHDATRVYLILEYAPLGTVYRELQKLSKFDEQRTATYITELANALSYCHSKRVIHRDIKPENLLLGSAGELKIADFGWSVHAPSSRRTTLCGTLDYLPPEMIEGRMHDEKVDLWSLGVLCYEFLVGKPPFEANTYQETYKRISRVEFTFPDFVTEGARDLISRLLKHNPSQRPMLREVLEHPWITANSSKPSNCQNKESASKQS

[5] = biological target: Rho-associated protein kinase 1 (Homo sapiens, UniProt Q13464); test: Inhibition of human ROCK1
Rhodopsin kinase GRK7 = biological target: T4, Rhodopsin kinase GRK7 (Homo sapiens, UniProt Q8WTQ7); test: Inhibition of human GRK7
T4 sequence (Q8WTQ7 whole entry): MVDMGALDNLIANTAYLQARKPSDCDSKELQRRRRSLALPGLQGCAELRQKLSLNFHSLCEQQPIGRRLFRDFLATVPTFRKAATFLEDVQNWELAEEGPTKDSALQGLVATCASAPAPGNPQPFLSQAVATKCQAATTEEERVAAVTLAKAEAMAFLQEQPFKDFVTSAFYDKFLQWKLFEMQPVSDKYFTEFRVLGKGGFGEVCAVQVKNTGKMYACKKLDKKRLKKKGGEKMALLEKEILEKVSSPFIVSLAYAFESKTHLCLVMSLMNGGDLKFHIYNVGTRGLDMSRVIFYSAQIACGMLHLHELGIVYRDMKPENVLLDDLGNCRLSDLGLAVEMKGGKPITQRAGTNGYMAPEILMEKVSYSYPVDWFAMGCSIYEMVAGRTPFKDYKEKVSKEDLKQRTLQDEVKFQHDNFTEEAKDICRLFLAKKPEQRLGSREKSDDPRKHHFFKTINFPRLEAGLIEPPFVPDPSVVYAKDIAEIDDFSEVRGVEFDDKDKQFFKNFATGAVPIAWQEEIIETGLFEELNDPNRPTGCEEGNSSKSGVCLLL

[6] = Inhibition of protein kinase A (unknown origin); design: species or system Homo sapiens
[7] = biological target: Protein kinase C alpha type (Homo sapiens, UniProt P17252); test: Inhibition of human PKCalpha
[8] = biological target: Ribosomal protein S6 kinase alpha-1 (Homo sapiens, UniProt Q15418); test: Inhibition of RSK1 (unknown origin)
[9] = biological target: Calcium/calmodulin-dependent protein kinase type II subunit beta (Homo sapiens, UniProt Q13554); test: Inhibition of human CaMK2beta
[10] = biological target: T1, G protein-coupled receptor kinase 5; test: Inhibition of human GRK5
[11] = biological target: Protein kinase C beta type (Homo sapiens, UniProt P05771); test: Inhibition of human PKCbeta1
Rhodopsin kinase GRK1 [12] = biological target: T2, Rhodopsin kinase GRK1; test: Inhibition of human GRK1
[13] = biological target: RAC-alpha serine/threonine-protein kinase (Homo sapiens, UniProt P31749); test: Inhibition of human PKBalpha
[14] = Volume of distribution at steady state in C57BL mouse at 2 mg/kg, iv or 10 mg/kg, po administered as single dose; assay type: ADME, organism-based; settings: in vivo, read-out: Vdss
Procedure, shortened: (§1)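 C57BL mice given a single dose, 2 mg/kg i.v. or 10 mg/kg p.o., both formulated in 20% HPbCD. Plasma concentration–time profiles gave clearance, Vdss, terminal half-lives, Cmax, tmax, oral AUC and bioavailability.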

[15] = Half life in C57BL mouse at 2 mg/kg, iv administered as single dose; assay type: ADME, organism-based; settings: in vivo; procedure, shortened: as §1
[16] = Oral bioavailability in C57BL mouse at 10 mg/kg administered as single dose; assay type: ADME, organism-based; settings: in vivo; procedure, shortened: as §1
[17] = Plasma clearance in C57BL mouse at 2 mg/kg, iv or 10 mg/kg, po administered as single dose; assay type: ADME, organism-based; procedure, shortened: as §1
[18] = Tmax in C57BL mouse at 2 mg/kg, iv or 10 mg/kg, po administered as single dose; assay type: ADME, organism-based; settings: in vivo; procedure, shortened: as §1
[19] = Cmax in C57BL mouse at 2 mg/kg, iv or 10 mg/kg, po administered as single dose; assay type: ADME, organism-based; design: dose 10 mg/kg; settings: in vivo; procedure, shortened: as §1
[20] = Half life in C57BL mouse at 10 mg/kg, po administered as single dose; assay type: ADME, organism-based; settings: in vivo; procedure, shortened: as §1

T1 sequence (P34947 whole entry): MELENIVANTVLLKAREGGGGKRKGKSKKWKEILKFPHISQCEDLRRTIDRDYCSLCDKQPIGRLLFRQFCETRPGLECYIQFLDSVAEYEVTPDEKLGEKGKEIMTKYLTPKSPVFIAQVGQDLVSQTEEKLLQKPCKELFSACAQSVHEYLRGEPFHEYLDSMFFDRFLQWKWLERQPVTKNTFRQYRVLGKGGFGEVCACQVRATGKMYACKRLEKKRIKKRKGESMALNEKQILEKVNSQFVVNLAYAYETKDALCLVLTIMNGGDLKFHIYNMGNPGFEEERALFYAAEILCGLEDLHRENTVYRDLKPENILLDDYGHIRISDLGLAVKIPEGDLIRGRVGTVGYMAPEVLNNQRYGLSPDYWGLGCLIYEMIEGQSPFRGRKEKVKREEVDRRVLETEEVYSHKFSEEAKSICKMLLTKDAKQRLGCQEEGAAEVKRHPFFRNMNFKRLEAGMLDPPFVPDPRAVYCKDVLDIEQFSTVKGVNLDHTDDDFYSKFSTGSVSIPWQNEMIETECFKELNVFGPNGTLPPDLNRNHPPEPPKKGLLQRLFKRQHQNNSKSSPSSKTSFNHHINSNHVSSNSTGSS
Calcium/calmodulin-dependent protein kinase type II subunit beta, sequence (Q13554 whole entry): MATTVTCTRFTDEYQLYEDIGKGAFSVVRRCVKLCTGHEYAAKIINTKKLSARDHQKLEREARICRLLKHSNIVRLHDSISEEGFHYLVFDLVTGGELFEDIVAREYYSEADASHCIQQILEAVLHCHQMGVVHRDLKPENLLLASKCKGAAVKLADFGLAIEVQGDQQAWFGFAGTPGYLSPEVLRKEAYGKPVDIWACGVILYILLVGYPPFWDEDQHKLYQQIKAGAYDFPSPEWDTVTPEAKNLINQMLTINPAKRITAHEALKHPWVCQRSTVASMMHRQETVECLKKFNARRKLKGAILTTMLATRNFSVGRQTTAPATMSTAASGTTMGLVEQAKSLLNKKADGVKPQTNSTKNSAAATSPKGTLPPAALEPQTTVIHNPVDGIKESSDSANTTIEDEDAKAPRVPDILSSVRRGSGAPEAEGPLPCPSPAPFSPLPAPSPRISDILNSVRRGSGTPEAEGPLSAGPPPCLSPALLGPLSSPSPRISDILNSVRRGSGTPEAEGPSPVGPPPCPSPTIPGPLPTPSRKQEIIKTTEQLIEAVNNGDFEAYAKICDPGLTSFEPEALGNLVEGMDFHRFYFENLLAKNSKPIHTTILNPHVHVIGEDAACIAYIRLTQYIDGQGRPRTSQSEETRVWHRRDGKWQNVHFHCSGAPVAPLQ
Protein kinase C beta type, sequence (P05771 whole entry): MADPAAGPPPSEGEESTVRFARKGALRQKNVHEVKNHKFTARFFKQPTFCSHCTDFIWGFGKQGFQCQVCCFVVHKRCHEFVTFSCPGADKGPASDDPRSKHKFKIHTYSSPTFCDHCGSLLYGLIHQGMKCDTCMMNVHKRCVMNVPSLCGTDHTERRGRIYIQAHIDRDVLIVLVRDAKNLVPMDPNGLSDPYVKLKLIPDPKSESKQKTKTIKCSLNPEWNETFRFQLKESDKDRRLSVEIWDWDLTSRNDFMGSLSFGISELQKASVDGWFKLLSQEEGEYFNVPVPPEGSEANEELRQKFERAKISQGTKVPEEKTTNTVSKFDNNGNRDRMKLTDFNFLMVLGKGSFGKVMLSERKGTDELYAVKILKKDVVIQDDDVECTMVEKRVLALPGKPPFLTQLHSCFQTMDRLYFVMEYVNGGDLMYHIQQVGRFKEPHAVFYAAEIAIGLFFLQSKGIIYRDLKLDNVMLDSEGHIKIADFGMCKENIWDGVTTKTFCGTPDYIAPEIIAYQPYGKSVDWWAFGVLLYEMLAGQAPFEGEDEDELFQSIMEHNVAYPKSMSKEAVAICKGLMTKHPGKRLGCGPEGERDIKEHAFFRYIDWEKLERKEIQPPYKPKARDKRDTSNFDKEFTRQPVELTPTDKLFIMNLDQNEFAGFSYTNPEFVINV
Ribosomal protein S6 kinase alpha-1, sequence (Q15418 whole entry): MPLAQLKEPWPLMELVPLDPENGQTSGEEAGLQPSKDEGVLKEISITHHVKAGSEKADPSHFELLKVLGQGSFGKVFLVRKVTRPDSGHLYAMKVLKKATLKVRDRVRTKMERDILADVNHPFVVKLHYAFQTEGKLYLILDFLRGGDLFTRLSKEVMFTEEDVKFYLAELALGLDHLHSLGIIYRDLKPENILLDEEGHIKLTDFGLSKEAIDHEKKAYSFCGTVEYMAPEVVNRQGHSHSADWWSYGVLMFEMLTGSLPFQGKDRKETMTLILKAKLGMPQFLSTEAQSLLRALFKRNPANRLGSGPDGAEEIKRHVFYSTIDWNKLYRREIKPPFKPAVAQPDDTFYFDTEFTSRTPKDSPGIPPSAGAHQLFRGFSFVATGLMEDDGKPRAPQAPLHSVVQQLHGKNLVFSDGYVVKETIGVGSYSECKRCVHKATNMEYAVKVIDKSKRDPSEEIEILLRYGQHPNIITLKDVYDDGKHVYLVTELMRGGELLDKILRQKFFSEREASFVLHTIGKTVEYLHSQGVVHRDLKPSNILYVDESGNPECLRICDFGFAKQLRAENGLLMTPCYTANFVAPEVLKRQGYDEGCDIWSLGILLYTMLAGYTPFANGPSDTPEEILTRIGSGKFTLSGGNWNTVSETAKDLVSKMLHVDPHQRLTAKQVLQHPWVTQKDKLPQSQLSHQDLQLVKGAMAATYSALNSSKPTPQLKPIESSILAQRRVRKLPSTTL
G protein-coupled receptor kinase 6, sequence (P43250 whole entry): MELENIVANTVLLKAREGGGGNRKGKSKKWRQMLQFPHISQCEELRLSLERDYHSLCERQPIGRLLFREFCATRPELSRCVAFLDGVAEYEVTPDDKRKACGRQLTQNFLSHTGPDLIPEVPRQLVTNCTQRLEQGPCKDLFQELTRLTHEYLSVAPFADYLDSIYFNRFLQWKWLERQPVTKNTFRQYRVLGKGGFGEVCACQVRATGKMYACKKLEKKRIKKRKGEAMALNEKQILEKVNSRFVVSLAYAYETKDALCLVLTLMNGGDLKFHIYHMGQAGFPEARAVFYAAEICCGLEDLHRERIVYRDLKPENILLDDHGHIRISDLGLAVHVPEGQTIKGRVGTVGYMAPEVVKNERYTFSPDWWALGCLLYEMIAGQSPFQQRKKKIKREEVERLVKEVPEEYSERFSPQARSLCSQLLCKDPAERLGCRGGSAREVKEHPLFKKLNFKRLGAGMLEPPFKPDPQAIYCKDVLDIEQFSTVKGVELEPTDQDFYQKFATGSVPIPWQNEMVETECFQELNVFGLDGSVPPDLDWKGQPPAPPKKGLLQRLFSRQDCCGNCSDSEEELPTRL
RAC-alpha serine/threonine-protein kinase, sequence (P31749 whole entry): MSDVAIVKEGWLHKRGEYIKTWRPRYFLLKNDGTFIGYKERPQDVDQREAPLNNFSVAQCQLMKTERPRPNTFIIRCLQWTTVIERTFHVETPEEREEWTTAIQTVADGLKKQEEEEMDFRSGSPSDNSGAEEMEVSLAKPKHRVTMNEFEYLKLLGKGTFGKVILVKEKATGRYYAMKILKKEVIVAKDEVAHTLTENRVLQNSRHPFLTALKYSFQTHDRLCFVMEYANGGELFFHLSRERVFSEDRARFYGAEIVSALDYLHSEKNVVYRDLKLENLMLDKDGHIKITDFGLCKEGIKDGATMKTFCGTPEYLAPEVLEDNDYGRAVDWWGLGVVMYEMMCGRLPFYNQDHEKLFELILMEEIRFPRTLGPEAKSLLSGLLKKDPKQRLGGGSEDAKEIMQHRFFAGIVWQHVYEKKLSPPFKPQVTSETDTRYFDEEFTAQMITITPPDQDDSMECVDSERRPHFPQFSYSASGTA

Papp A→B [1]: 24.2 ×10⁻⁶ cm/s
Structure (SMILES): O=c1c2cc(-c3cn[nH]c3)ccc2ncn1Cc1cccc(OC(F)F)c1

Papp A→B [1]: 7.73 ×10⁻⁶ cm/s
Structure (SMILES): O=c1c2cc(-c3cn[nH]c3)ccc2ncn1Cc1cccc(Oc2ccc(F)cc2)c1

Papp A→B [1]: 0.44 ×10⁻⁶ cm/s
Structure (SMILES): O=C(Nc1ccc(F)cc1)c1cccc(Cn2cnc3ccc(-c4cn[nH]c4)cc3c2=O)c1

Papp A→B [1]: 0.57 ×10⁻⁶ cm/s
Structure (SMILES): O=C(NCc1ccc(F)cc1)c1cccc(Cn2cnc3ccc(-c4cn[nH]c4)cc3c2=O)c1

Papp A→B [1]: 0.66 ×10⁻⁶ cm/s
Structure (SMILES): O=C(NCc1c(F)cccc1F)c1ccc(Cn2cnc3ccc(-c4cn[nH]c4)cc3c2=O)cc1

Papp A→B [1]: 0.85 ×10⁻⁶ cm/s
Structure (SMILES): O=C(NCc1c(F)cccc1F)c1cccc(Cn2cnc3ccc(-c4cn[nH]c4)cc3c2=O)c1

The remaining lines, values behind:

Structure (SMILES): COc1cc(Cn2cnc3ccc(-c4cn[nH]c4)cc3c2=O)ccc1F
Papp A→B [1]: 10.1 ×10⁻⁶ cm/s

Structure (SMILES): COc1ccc(Cn2cnc3ccc(-c4cn[nH]c4)cc3c2=O)cc1F
Papp A→B [1]: 12.3 ×10⁻⁶ cm/s

Structure (SMILES): O=c1c2cc(-c3cncnc3)ccc2ncn1Cc1ccccc1
Kd [2]: > 83.3 µM
Kd (Rhodopsin kinase GRK1 [3]): > 83.3 µM

Structure (SMILES): O=c1c2cc(-c3ccncc3)ccc2ncn1Cc1ccccc1
Kd [2]: > 83.3 µM
Kd (Rhodopsin kinase GRK1 [3]): > 83.3 µM

Structure (SMILES): CNCCC(c1cccc(OC)c1)n1cnc2ccc(-c3cn[nH]c3)cc2c1=O (racemic)
Papp A→B [1]: < 0.34 ×10⁻⁶ cm/s

Structure (SMILES): COc1cccc(Cn2cnc3ccc(-c4cn[nH]c4)cc3c2=O)c1
IC50 [4]: 3.27 µM
IC50 (Aurora kinase A): 11 nM
IC50 [5]: 246 nM
IC50 (Rhodopsin kinase GRK7): 9.14 µM
IC50 [6]: 855 nM
IC50 [7]: > 10 µM
Papp A→B [1]: 20.6 ×10⁻⁶ cm/s
IC50 [8]: 483 nM
IC50 [9]: 3.85 µM
IC50 [10]: 4.5 µM
IC50 [11]: 9.07 µM
IC50 (Rhodopsin kinase GRK1 [12]): > 10 µM
IC50 [13]: 1450 nM

Structure (SMILES): COc1cccc([C@@H](C)n2cnc3ccc(-c4cn[nH]c4)cc3c2=O)c1
Papp A→B [1]: 37.8 ×10⁻⁶ cm/s

Structure (SMILES): O=c1c2ccc(-c3cn[nH]c3)cc2ncn1Cc1ccccc1
Kd [2]: > 83.3 µM
Kd (Rhodopsin kinase GRK1 [3]): 47.6 µM

Structure (SMILES): O=c1c2cc(-c3cn[nH]c3)ccc2ncn1Cc1ccccc1
Kd [2]: 34.3 µM
Kd (Rhodopsin kinase GRK1 [3]): 14.5 µM

Structure (SMILES): COc1cccc(Cn2ncc3ccc(-c4cn[nH]c4)cc3c2=O)c1
Vd [14]: 2.01 L/kg
half-life [15]: 60.6 min
IC50 [4]: > 10 µM
IC50 (Aurora kinase A): 137 nM
IC50 [5]: 1270 nM
IC50 (Rhodopsin kinase GRK7): > 10 µM
bioavailability [16]: 65.3%
clearance [17]: 29.1 mL/min/kg
Tmax [18]: 49.8 min
IC50 [6]: 4880 nM
IC50 [7]: > 10 µM
Papp A→B [1]: 53.2 ×10⁻⁶ cm/s
IC50 [8]: 3150 nM
IC50 [9]: > 10 µM
IC50 [10]: > 10 µM
IC50 [11]: > 10 µM
Cmax [19]: 4.96 µM
half-life [20]: 145 min
IC50 (Rhodopsin kinase GRK1 [12]): > 10 µM
IC50 [13]: > 10000 nM

Structure (SMILES): O=c1c2cc(-c3ccn[nH]3)ccc2ncn1Cc1ccccc1
Kd [2]: > 83.3 µM
Kd (Rhodopsin kinase GRK1 [3]): > 83.3 µM
